The results in this text go back to ChEMBL document CHEMBL2176873, “α-1-C-butyl-1,4-dideoxy-1,4-imino-l-arabinitol as a second-generation iminosugar-based oral α-glucosidase inhibitor for improving postprandial hyperglycemia” (J Med Chem, 2012).

The source made the active and inactive calls. The rule behind the calls is not given here.

Experiment [1] concerns Mus musculus. Description: Antihyperglycemic activity in overnight fasted ddY mouse assessed as decrease in blood glucose level at 0.25 mg/kg administered via stomach tube measured at 15 to 30 mins by maltose loading test relative to control. It counts as functional. On the set-up: scale not given: the % may be the effect or the level left. The method in brief: (§1)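 Male ddY mice received maltose or sucrose (2.5 g/kg) with inhibitor in 0.9% NaCl by stomach tube; controls got saline only. Tail-vein blood glucose was read with a portable meter at 0, 15, 30, 60 and 120 min after loading.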

The target of experiment [2] is T1, Lysosomal acid glucosylceramidase (Homo sapiens) (UniProt P04062).
T1 sequence (whole entry): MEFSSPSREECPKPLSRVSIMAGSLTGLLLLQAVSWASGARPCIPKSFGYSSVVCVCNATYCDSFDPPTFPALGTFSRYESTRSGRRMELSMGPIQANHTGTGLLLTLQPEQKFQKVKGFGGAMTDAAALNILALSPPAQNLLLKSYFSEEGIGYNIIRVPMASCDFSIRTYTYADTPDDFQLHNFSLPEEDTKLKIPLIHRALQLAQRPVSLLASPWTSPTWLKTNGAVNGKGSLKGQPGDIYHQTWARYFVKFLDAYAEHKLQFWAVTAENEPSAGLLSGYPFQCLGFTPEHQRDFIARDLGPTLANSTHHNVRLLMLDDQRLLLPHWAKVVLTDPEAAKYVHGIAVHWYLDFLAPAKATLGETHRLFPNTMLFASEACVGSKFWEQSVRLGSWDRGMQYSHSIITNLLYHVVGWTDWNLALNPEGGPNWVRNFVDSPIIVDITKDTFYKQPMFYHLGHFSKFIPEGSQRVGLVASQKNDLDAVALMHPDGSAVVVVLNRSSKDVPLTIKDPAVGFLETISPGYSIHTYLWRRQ
Description: Inhibition of human beta-glucocerebrosidase at 1000 uM.

The subject of experiment [3] is Mus musculus. The experiment is described as follows: Antihyperglycemic activity in overnight fasted ddY mouse assessed as decrease in blood glucose level at 0.25 mg/kg administered via stomach tube measured at 60 to 120 mins by maltose loading test relative to control. It is filed as functional, organism-based. On the set-up: dose 0.25 mg/kg. The method, boiled down:
as §1

For experiment [4], the system named is Mus musculus. Description: Antihyperglycemic activity in overnight fasted ddY mouse assessed as decrease in blood glucose level at 0.1 mg/kg administered via stomach tube after 60 mins by sucrose loading test relative to control. On the set-up: scale not given: the % may be the effect or the level left. It is filed as functional. The method, boiled down: as §1

Experiment [5] has as its target Lysosomal alpha-glucosidase (Homo sapiens) (UniProt P10253). Description: Inhibition of alpha-glucosidase in human HepG2 cells assessed as increase in expression of immature high mannose type N-linked oligosachcharides at 500 uM after 48 hrs by MALDI-TOF MS analysis relative to untreated control. It is filed as cell-based. The method, boiled down: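 HepG2 cells were grown in low-glucose DMEM with 10% FCS at 37 °C, 5% CO2, and treated 48 h with 500 μM compound. Homogenates in 0.5% Triton X-100 were DTT-reduced, alkylated with iodoacetamide, trypsinized and PNGase F-released (37 °C, 16 h). Glycans were captured on hydrazide beads, methyl-esterified, released as aoWR derivatives, and profiled by MALDI-TOF MS; proportions were compared with untreated cells.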

Experiment [6] has as its target T2, Trehalase (Rattus norvegicus) (UniProt O70282).
T2 sequence (whole entry): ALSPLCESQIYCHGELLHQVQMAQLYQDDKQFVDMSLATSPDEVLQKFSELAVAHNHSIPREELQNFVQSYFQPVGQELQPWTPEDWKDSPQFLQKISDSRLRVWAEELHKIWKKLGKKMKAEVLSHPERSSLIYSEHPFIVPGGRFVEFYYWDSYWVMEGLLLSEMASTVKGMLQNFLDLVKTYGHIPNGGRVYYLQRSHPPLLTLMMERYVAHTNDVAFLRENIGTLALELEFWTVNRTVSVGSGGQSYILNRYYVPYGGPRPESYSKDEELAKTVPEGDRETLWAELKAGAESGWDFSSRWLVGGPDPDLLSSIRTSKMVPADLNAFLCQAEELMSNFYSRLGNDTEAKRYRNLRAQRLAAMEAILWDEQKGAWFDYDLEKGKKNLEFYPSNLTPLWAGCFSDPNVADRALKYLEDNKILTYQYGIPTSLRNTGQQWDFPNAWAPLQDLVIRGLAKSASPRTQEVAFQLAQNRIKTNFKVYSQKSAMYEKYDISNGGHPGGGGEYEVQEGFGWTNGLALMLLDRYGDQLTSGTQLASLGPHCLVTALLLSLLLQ
Description: Inhibition of rat intestinal trehalase at 1000 uM.

In experiment [7] the target is T3, Uncharacterized protein (Sus scrofa) (UniProt I3LIR5).
T3 sequence (whole entry): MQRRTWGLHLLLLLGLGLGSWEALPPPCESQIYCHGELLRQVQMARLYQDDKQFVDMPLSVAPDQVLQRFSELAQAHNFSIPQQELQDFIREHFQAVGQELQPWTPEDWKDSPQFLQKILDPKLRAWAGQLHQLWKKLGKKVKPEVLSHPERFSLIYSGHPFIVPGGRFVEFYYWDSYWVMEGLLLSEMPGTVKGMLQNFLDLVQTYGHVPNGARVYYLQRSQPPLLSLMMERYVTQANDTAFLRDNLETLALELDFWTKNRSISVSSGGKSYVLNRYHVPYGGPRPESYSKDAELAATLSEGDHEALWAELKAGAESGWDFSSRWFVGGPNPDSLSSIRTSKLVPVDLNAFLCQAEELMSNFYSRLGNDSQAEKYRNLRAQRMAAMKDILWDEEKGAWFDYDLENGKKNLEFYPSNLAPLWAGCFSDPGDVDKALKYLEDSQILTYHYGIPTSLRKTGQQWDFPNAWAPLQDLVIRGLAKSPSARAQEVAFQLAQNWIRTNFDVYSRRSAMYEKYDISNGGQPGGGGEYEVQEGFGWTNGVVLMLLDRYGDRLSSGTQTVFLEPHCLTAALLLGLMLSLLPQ
The experiment is described as follows: Inhibition of porcine kidney trehalase at 1000 uM.

The species entered for experiment [8] is Rattus norvegicus. The experiment is described as follows: Inhibition of rat intestinal cellobiase using cellobiose as substrate at 1000 uM. The method, boiled down:
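Rat small-intestine brush border membrane preparation, assayed at pH 5.8 with the matching disaccharide as substrate (maltose at 25 mM). Incubation for 10–30 min at 37 °C, stopped by heating at 100 °C for 3 min and centrifuged. Released D-glucose in the supernatant was measured by glucose reagent absorbance at 505 nm.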

One may read the inhibition as how much of the control response was suppressed. Turning to `CCCC[C@@H]1N[C@@H](CO)[C@H](O)[C@H]1O`, the Activity in experiment [1] is 43.9%; in experiment [4] it was 49.1%. In addition, the inhibition in experiment [2], in experiment [6], in experiment [7] and in experiment [8] was under 50% in each case. Moreover, the outcome in experiment [3] was inactive. For the same molecule, the inhibition result in experiment [5] was “inactive”.
